Consider 18 molecules from ChEMBL document CHEMBL1143973, “Imine derivatives as new potent and selective CB2 cannabinoid receptor agonists with an analgesic action” (Bioorg Med Chem, 2008).

Usually pIC50 stands for the IC50 on a negative log10 scale, so that one unit is a factor of ten. Broadly, the Emax is the maximal effect, on the per cent scale that the assay sets. Broadly, the pEC50 is −log10 of the EC50, conventionally taken in molar units. As usually defined, the solubility is the dissolved amount per volume that the medium holds. The low end stands for a poorly soluble substance, the high end for a readily soluble substance. One may read the half-life as how long it takes for the measured level to halve. Low readings indicate fast loss, high ones slow loss. As usually defined, the Cmax is the highest concentration seen after dosing. As a reminder, the AUC(0-t) is the area under the concentration-time curve up to a stated or last time point. A high value points to more exposure. As a reminder, the Tmax is the time at which the peak concentration occurs.

pEC50, pIC50: −log10 of the molar value. Values after ≈ are worked out from the molar mass of the structure shown. Active and inactive are the calls of the source. Some results are limits rather than exact numbers.

The target of series [1] is T1, Cannabinoid receptor 2 (Homo sapiens, UniProt P34972). The series is described as follows: Displacement of [3H]CP-55940 from human recombinant CB2 receptor expressed in CHO cells. The series is classed as cell-based. (Loss of bound radioactivity is the signal in a displacement assay; it reports binding, not function.)
T1 sequence (P34972 whole entry): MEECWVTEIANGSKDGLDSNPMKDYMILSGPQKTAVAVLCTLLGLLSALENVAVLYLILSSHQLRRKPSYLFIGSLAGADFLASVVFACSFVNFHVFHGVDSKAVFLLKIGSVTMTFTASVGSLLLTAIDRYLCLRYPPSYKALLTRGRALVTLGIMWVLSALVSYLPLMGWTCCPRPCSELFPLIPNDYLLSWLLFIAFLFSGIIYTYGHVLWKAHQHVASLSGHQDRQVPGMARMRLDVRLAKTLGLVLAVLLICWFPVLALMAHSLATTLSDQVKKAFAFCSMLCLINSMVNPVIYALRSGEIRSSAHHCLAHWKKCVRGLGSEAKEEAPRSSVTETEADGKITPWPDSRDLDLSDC
Series [2] has as its target T2, Cannabinoid receptor 1 (Homo sapiens, UniProt P21554). The series is described as follows: Displacement of [3H]CP-55940 from human recombinant CB1 receptor expressed in CHO cells. It counts as cell-based.
For series [3], the target named is T1, Cannabinoid receptor 2. Kind of series: Agonist activity at human recombinant CB2 receptor expressed in CHO cells by [35S]GTP-gamma-S binding assay relative to CP-55940. It counts as functional, cell-based. Summed up:
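Membranes from CHO cells expressing human CB2 (5 µg/well) in Hepes buffer pH 7.4 with 100 mM NaCl, 3 mM MgCl2, 0.2% BSA, 3 µM GDP and 30 µg/mL saponin. Preincubated with compound for 30 min at 30 °C, then 0.1 nM [35S]GTPγS added for a further 30 min at 30 °C. Filtered and counted. Nonspecific binding defined with 10 µM GTPγS. Emax expressed relative to the maximal response to CP 55,940.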
In general terms: GTPγS is a poorly hydrolysed GTP analogue; its binding reports G protein activation.

The target in series [4] is T1, Cannabinoid receptor 2. Kind of series: Agonist activity at human recombinant CB2 receptor expressed in CHO cells by [35S]GTP-gamma-S binding assay. The series is classed as functional, cell-based. Summed up: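 Membranes from CHO cells expressing human CB2 (5 µg/well) in Hepes buffer pH 7.4 with 100 mM NaCl, 3 mM MgCl2, 0.2% BSA, 3 µM GDP and 30 µg/mL saponin. Preincubated with compound for 30 min at 30 °C, then 0.1 nM [35S]GTPγS added for a further 30 min at 30 °C. Filtered and counted. Nonspecific binding defined with 10 µM GTPγS.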

Series [5] deals with T1, Cannabinoid receptor 2. Kind of series: Binding affinity to CB2 receptor.
Series [6] deals with T2, Cannabinoid receptor 1. The series is described as follows: Binding affinity to CB1 receptor.
Series [7] in a line: Solubility in water at 25 degC. It counts as physicochemical. An outline of the steps: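 Excess compound shaken in water at room temperature for 24 h, then centrifuged for 10 min at 25 °C. Supernatant diluted in 50% aqueous acetonitrile and quantified by reversed-phase HPLC with UV detection at 230 nm.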
The species named for a further series is Homo sapiens. The series is described as follows: Selectivity for human CB2 receptor over human CB1 receptor.
Series [8] has as its target T1, Cannabinoid receptor 2. The series is described as follows: Agonist activity at CB2 receptor. It counts as functional. Summed up: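 [³⁵S]GTPγS binding on membranes of CHO cells expressing human CB2. Buffer 20 mM Hepes, 100 mM NaCl, 3 mM MgCl2, 0.2% BSA, 3 µM GDP, 30 µg/mL saponin, pH 7.4. Membranes (5 µg/well) preincubated with compounds 30 min at 30 °C, then 0.1 nM [³⁵S]GTPγS added for 30 min at 30 °C. Filtration and scintillation counting; nonspecific binding with 10 µM GTPγS. EC50 derived; Emax relative to CP 55,940 maximum.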

For series [9], the target named is T2, Cannabinoid receptor 1. The series is described as follows: Agonist activity at CB1 receptor. The series is classed as functional.
Series [10] in a line: Half life in Sprague-Dawley rat at 10 mg/kg, po. The conditions noted are these: in vivo. The series is classed as ADME, organism-based. Also on record: dose 10 mg/kg, route oral. An outline of the steps: (§1)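 Male Sprague–Dawley rats, 7–8 weeks old, dosed orally at 10 mg/kg. Blood taken from the tail vein and plasma stored at -80 °C. Plasma protein-precipitated with acetonitrile/methanol (9:1) containing internal standard, then quantified by LC-MS/MS (ESI, positive MRM). LLOQ 1 ng/mL. Mean ± SD of three animals.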

Series [11] in a line: Plasma concentration in Sprague-Dawley rat at 10 mg/kg, po after 1.67 hrs. It counts as ADME, organism-based. Also on record: dose 10 mg/kg, route oral. Summed up: as §1
Series [12] can be described thus: AUC (0 to 8 hrs) in Sprague-Dawley rat at 10 mg/kg, po. Also on record: time < 8 hr, dose 10 mg/kg, route oral. Particulars: plasma. It counts as ADME, organism-based.
Series [13] concerns Rattus norvegicus. The series is described as follows: Reversal of mechanical hyperalgesia in Wistar rat at 30mg/kg, po after 1 hr by Randall-Selitto test. The series is classed as functional, organism-based. An outline of the steps:
(§2)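 Male Wistar rats (200–220 g) given 0.1 mL of 20% yeast suspension into the right hind paw plantar surface. Control paw-withdrawal threshold read by algesiometer 2 h after yeast, then compound given orally in 5% gum arabic vehicle. Threshold re-read at 1 and 3 h. Result expressed as %MPE. Seven rats per group; Dunnett's test versus vehicle.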

Series [14] is described as follows: Metabolic stability in human liver microsomes after 15 mins. Particulars: read-out: Stability. The series is classed as ADME, Microsome. Summed up:
(§3)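 Compound at 5 µM final incubated for 15 min at 37 °C with human or rat liver microsomes (1.0 mg protein/mL) in phosphate buffer with KCl, pH 7.4, plus an NADPH-generating system. Stopped with DMSO, centrifuged, and the remaining compound measured by LC-MS/MS. Run in triplicate.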
On the technique in general: Liver microsomes are a subcellular fraction often used to study metabolism.

Series [15] addresses T3, Cannabinoid receptor 2 (Rattus norvegicus, UniProt Q9QZN9).
T3 sequence (Q9QZN9 whole entry): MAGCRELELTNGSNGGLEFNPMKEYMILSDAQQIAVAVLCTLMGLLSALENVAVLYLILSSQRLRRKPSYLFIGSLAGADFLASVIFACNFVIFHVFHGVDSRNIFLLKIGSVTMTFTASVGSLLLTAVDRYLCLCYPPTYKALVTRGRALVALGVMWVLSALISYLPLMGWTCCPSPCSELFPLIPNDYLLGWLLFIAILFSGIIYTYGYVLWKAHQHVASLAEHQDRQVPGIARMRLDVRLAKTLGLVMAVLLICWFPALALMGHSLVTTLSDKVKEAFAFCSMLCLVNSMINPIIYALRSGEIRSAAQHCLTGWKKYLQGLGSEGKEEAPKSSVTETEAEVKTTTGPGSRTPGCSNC
The series is described as follows: Displacement of [3H]CP-55940 from […] receptor in Sprague-Dawley rat spleen membrane. The series is classed as cell membranes. An outline of the steps:
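Rat spleen membranes (100 µg/well) from male Sprague–Dawley rats in Tris-HCl buffer pH 7.4 with 5 mM EDTA, 5 mM MgCl2 and 0.2% BSA. Incubated with varying compound concentrations and 0.57 nM [3H]CP 55,940 at 25 °C for 120 min. Filtered and counted. Nonspecific binding defined with 2 µM CP 55,940.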

The subject of series [16] is Rattus norvegicus. The series is described as follows: Reversal of mechanical hyperalgesia in Wistar rat at 10 mg/kg, po after 1 hr by Randall-Selitto test. It counts as functional, organism-based. Also on record: dose 10 mg/kg. Summed up: as §2
The nature of series [17]: Tmax in Sprague-Dawley rat at 10 mg/kg, po. The series is classed as ADME, organism-based. More on the design: dose 10 mg/kg, route oral. Particulars: in vivo. An outline of the steps: as §1
The nature of series [18]: Metabolic stability in Sprague-Dawley rat liver microsomes after 15 mins. The series is classed as ADME, Microsome. Particulars: read-out: Stability. Summed up: as §3

T2 sequence (P21554 whole entry): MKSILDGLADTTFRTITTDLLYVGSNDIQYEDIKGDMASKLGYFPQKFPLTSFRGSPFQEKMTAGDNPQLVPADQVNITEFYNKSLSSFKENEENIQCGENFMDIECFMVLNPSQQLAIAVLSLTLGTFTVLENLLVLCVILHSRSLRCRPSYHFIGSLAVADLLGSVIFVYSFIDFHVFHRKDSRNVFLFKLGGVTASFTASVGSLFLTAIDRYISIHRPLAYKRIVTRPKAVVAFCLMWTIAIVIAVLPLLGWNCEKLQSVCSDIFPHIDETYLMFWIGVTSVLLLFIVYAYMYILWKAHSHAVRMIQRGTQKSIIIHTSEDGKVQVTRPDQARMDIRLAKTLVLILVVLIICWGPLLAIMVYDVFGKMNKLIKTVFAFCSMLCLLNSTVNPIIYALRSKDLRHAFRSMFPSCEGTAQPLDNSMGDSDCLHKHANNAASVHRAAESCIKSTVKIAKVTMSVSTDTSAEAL

In the case of `Cc1c(C(C)C)o/c(=N\C(=O)c2cccc(C(F)(F)F)c2)n1CC1CC1`, the pIC50 on Cannabinoid receptor 2 [1] was 7.62.

For the molecule `CC(C)(C)c1c/c(=N\C(=O)c2cccc(C(F)(F)F)c2)n(CC2CC2)o1`, the pIC50 at Cannabinoid receptor 2 [1] was 7.34.

For `Cn1c(C(C)(C)C)c/c(=N\C(=O)c2cc(C(F)(F)F)ccc2F)n1CC1CC1`, the pIC50 on Cannabinoid receptor 1 [2] was 5.43; on Cannabinoid receptor 2 [1], 7.64. Also, the Emax on Cannabinoid receptor 2 [3] turned out to be 90%. Moreover, at Cannabinoid receptor 2 [4], the pEC50 is 8.06.

As to `CC(C)(C)c1c/c(=N\C(=O)c2cccc(C(F)(F)F)c2)n(CC2CC2)s1`, on Cannabinoid receptor 2 [1], the pIC50 is 8.02.

For `CCOCCn1/c(=N/C(=O)c2cccc(C(F)(F)F)c2F)cc(C(C)(C)C)n1C`, the pIC50 on Cannabinoid receptor 1 [2] is 6.06; at Cannabinoid receptor 2 [1], 8.43. The Emax on Cannabinoid receptor 2 [3] turned out to be 82%. Besides, at Cannabinoid receptor 2 [4], the pEC50 was 8.96.

On to `CC1(C)C(C(=O)c2cn(CCN3CCOCC3)c3ccccc23)C1(C)C`, for which, on Cannabinoid receptor 2 [5], the pIC50 was 9.11.

As for `Cn1c(C(C)(C)C)c/c(=N\C(=O)c2cccc(C(F)(F)F)c2F)n1CC1CCCC1`, the pIC50 on Cannabinoid receptor 1 [2] was 6.09. Also, the Emax on Cannabinoid receptor 2 [3] was 67%. Besides, the pEC50 on Cannabinoid receptor 2 [4] is 9.10.

With `CC(C)OCCn1/c(=N/C(=O)c2cccc(C(F)(F)F)c2F)cc(C(C)(C)C)n1C`, the pIC50 at Cannabinoid receptor 1 [2] is 6.12; on Cannabinoid receptor 2 [1], 8.59. Besides, the Emax at Cannabinoid receptor 2 [3] amounted to 76%. On Cannabinoid receptor 2 [4], the pEC50 is 9.07.

As to `Cc1c(C(=O)/N=c2\cc(C(C)(C)C)n(C)n2CC2CC2)cccc1C(F)(F)F`, the figures for the pIC50 on Cannabinoid receptor 1 [2] and on Cannabinoid receptor 2 [1] were 5.89 and 7.96, respectively. Besides, the Emax on Cannabinoid receptor 2 [3] came to 73%. On Cannabinoid receptor 2 [4], the pEC50 is 8.36.

`Cn1c(C(C)(C)C)c/c(=N\C(=O)c2cccc(C(F)(F)F)c2Cl)n1CC1CC1`: the pIC50 was 5.66 at Cannabinoid receptor 1 [2] and 8.43 at Cannabinoid receptor 2 [1]. Moreover, the Emax on Cannabinoid receptor 2 [3] was determined as 82%. The pEC50 on Cannabinoid receptor 2 [4] was 8.82.

On to `Cc1ccc(C(F)(F)F)cc1C(=O)/N=c1\cc(C(C)(C)C)n(C)n1CC1CC1`, for which the pIC50 at Cannabinoid receptor 2 [1] was 7.06.

With `CN1CCCCC1Cn1cc(C(=O)c2cc([N+](=O)[O-])ccc2I)c2ccccc21` (stereo not given), the pIC50 is 6.55 at Cannabinoid receptor 1 [6] and 8.47 on Cannabinoid receptor 2 [5].

For `Cc1c(C(C)(C)C)s/c(=N\C(=O)c2cccc(C(F)(F)F)c2)n1CC1CC1`, the solubility in [7] was below 0.1 µg/mL. The Ratio IC50 in the series listed under Homo sapiens was determined as 270.

In the case of `O=C(NCC1CCOCC1)c1cnc(Nc2ccc(Cl)cc2Cl)nc1C(F)(F)F` [GW842166X], the pEC50 was 7.30 at Cannabinoid receptor 2 [8] and below 4.52 on Cannabinoid receptor 1 [9].

For `Cn1c(C(C)(C)C)c/c(=N\C(=O)c2cccc(C(F)(F)F)c2)n1CC1CC1`, the pIC50 on Cannabinoid receptor 2 [1] was 7.29.

`Cn1c(C(C)(C)C)c/c(=N\C(=O)c2cccc(C(F)(F)F)c2F)n1CC1CC1` gave a half-life in series [10] of 2.47 h. This molecule also gave a solubility in series [7] of 59 µg/mL (≈ 148 µM). The molecule further returned a Cmax in series [11] of 545 ng/mL. The pIC50 on Cannabinoid receptor 1 [2] is 5.40; at Cannabinoid receptor 2 [1], 8.54; on Cannabinoid receptor 2 [15], 8.85. For the same molecule, the Emax at Cannabinoid receptor 2 [3] was 85%. Further, on Cannabinoid receptor 2 [4], the pEC50 was 8.74. Also, the AUC(0-t) at 8 h in [12] was 2160 ng·h/mL. The outcome in the series with Rattus norvegicus [13] and in the series with Rattus norvegicus [16] was Active. For the same molecule, the remaining at 0.25 h in series [14] worked out at 92%; in series [18], 86%. The Ratio IC50 in the series listed under Homo sapiens was 1400. For the same molecule, the time of peak concentration (Tmax) in series [17] is 1.67 h.

As to `CC(C)(C)c1nn(CC2CC2)/c(=N/C(=O)c2cccc(C(F)(F)F)c2)s1`, the negative-log IC50 (pIC50) at Cannabinoid receptor 2 [1] is 6.52.

On to `Cn1c(C(C)(C)C)c/c(=N\C(=O)c2cccc(C(F)(F)F)c2F)n1CC1CCC1`, for which the figures for the pIC50 on Cannabinoid receptor 1 [2] and on Cannabinoid receptor 2 [1] were 6.03 and 8.77, respectively. Also, on Cannabinoid receptor 2 [3], the Emax amounted to 96%. For the same molecule, the pEC50 on Cannabinoid receptor 2 [4] was 9.49.
